In ChEMBL document CHEMBL4130543, “Bacilotetrins A and B, Anti-Staphylococcal Cyclic-Lipotetrapeptides from a Marine-Derived Bacillus subtilis” (J Nat Prod, 2017) one finds MIC and Activity data, which are given here for three molecules.

Data set [1] deals with Staphylococcus aureus. Put plainly: Antibacterial activity against methicillin-resistant Staphylococcus aureus RN4220 after 24 hrs by MTT dye based broth microdilution method. It counts as functional.
Data set [2] has as its system Staphylococcus aureus. Put plainly: Antibacterial activity against methicillin-resistant Staphylococcus aureus isolate XU2120 after 24 hrs by MTT dye based broth microdilution method. Type of data set: functional. Particulars: isolate XU2120, 24 h. On the technique in general: Tetrazolium dyes change colour on reduction, which living cells bring about.
Data set [3] concerns Staphylococcus aureus. Description: Antibacterial activity against methicillin-resistant Staphylococcus aureus isolate EMRSA-15 after 24 hrs by MTT dye based broth microdilution method. It counts as functional.
Data set [4] has as its system Staphylococcus aureus. Put plainly: Antibacterial activity against […] after 24 hrs by MTT dye based broth microdilution method. Type of data set: functional. Particulars: ATCC 25923, 24 h.
Data set [5] relates to Prostatic carcinoma cell. Description: Cytotoxicity against human prostate cancer cells at 3 to 30 ug/ml after 48 hrs by SRB assay. Type of data set: cell-based. In a few lines:
(§1)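 Cells plated in 96-well format with test samples at 30, 10 and 3 μg/mL for 48 h. Adherent cells fixed in 50% (wt/vol) trichloroacetic acid, stained 60 min with 0.4% sulforhodamine B in 1% acetic acid, bound dye dissolved in 10 mM Tris base, absorbance read at 510 nm.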
A general note: In SRB staining, fixed cells bind dye roughly in proportion to their protein.

Data set [6] has as its system Staphylococcus aureus. Put plainly: Antibacterial activity against methicillin-resistant Staphylococcus aureus SA1199B after 24 hrs by MTT dye based broth microdilution method. Type of data set: functional.
The nature of data set [7]: Cytotoxicity against human hepatic cancer cells at 3 to 30 ug/ml after 48 hrs by SRB assay. Type of data set: cell-based. The essentials:
as §1

SMILES strings stand for the structures. Values after ≈ are worked out from the molar mass of the structure shown. Active and inactive are the calls of the source. The calls are words filed in the database; no cut-off is given here.

Take `CCC(C)CCCCCCC[C@@H]1CC(=O)N[C@@H](CC(C)C)C(=O)N[C@@H](CC(C)C)C(=O)N[C@@H](CC(C)C)C(=O)N[C@@H](CCC(=O)O)C(=O)O1` (some centres undefined): the minimal inhibitory concentration (MIC) (commonly the lowest concentration found to suppress growth) in data set [1] (RN4220, 24 h) worked out at 32 µg/mL (≈ 46 µM); in data set [2], 16 µg/mL (≈ 23 µM); in data set [4], 8 µg/mL (≈ 11.5 µM); in data set [6] it was 8 µg/mL (≈ 11.5 µM). In data set [3], the MIC entry was “inactive”. Further, the Activity result in data set [5] and in data set [7] was “Non-Toxic” in each case.
As to `CCC(C)CC(C)CCCCC[C@@H]1CC(=O)N[C@@H](CC(C)C)C(=O)N[C@@H](CC(C)C)C(=O)N[C@@H](CC(C)C)C(=O)N[C@@H](CCC(=O)O)C(=O)O1` (some centres undefined), the MIC result in data set [1] and in data set [3] was “inactive” throughout. Moreover, the MIC in data set [2] is 16 µg/mL (≈ 22.6 µM); in data set [4], 16 µg/mL (≈ 22.6 µM); in data set [6] it was 32 µg/mL (≈ 45.1 µM). The Activity result in data set [5] and in data set [7] was “Non-Toxic” in each case.
As to `CCn1cc(C(=O)O)c(=O)c2cc(F)c(N3CCNCC3)cc21` [NORFLOXACIN], the MIC in data set [1] (RN4220, 24 h) came to 2 µg/mL (≈ 6.26 µM); in data set [2], 16 µg/mL (≈ 50.1 µM); in data set [3] (isolate EMRSA-15, 24 h), 4 µg/mL (≈ 12.5 µM); in data set [4], 16 µg/mL (≈ 50.1 µM); in data set [6] it was 64 µg/mL (≈ 200 µM).
